# ChEMBL document CHEMBL4152354, “A reusable magnetic nickel nanoparticle based catalyst for the aqueous synthesis of diverse heterocycles and their evaluation as potential anti-bacterial agent” (2018)
# Tested on: Streptococcus pyogenes
# Assay: Antibacterial activity against Streptococcus pyogenes MTCC 1925 assessed as zone of inhibition at 100 uL after 24 hrs by agar well-diffusion method
# Format: functional
# Details: not given
# Method in brief: (§1)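 Mueller-Hinton agar plates swabbed with a bacterial suspension adjusted to 1.5×10^8 CFU/ml. Each 5 mm well received 100 µl of compound, and plates were incubated at 37°C for 24 h. Chloramphenicol (30 mcg) was the positive control and DMSO the negative control. Inhibition zones around wells were measured manually, in triplicate.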
row,Structure (SMILES),inhibition zone (IZ) [mm]
1,O=C(N[C@H](CO)[C@H](O)c1ccc([N+](=O)[O-])cc1)C(Cl)Cl [CHLORAMPHENICOL],36
2,COc1cc(C(C2=C(O)CC(C)(C)CC2=O)C2=C(O)CC(C)(C)CC2=O)cc(OC)c1OC,0
3,Cc1ccc(C(c2c(C)[nH][nH]c2=O)C2C(=O)NC(=O)NC2=O)cc1 (centres undefined),11
4,O=c1oc2ccccc2c(O)c1C(c1ccco1)c1c(O)c2ccccc2oc1=O,18
5,Cc1[nH][nH]c(=O)c1C(c1ccc(Br)cc1)C1C(=O)NC(=O)NC1=O (centres undefined),17
6,Cc1[nH][nH]c(=O)c1C(c1ccccc1[N+](=O)[O-])C1C(=O)NC(=O)NC1=O (centres undefined),12
7,CC1(C)CC(=O)C(C(C2=C(O)CC(C)(C)CC2=O)c2ccc(Cl)cc2)=C(O)C1,0
8,Cc1[nH][nH]c(=O)c1C(c1ccc(N(C)C)cc1)C1C(=O)NC(=O)NC1=O (centres undefined),10
9,COc1ccc(C(C2=C(O)CC(C)(C)CC2=O)C2=C(O)CC(C)(C)CC2=O)cc1OC,0
10,CC1(C)CC(=O)C(C(C2=C(O)CC(C)(C)CC2=O)c2ccc([N+](=O)[O-])cc2)=C(O)C1,0
11,COc1ccc(C(c2c(C)[nH][nH]c2=O)C2C(=O)NC(=O)NC2=O)cc1OC (centres undefined),17
12,CC1(C)CC(=O)C(C(C2=C(O)CC(C)(C)CC2=O)c2ccc(Br)cc2)=C(O)C1,10
13,CC1(C)CC(=O)C(C(C2=C(O)CC(C)(C)CC2=O)c2cccc(F)c2)=C(O)C1,0

# Tested on: Salmonella enterica
# Assay: Antibacterial activity against Salmonella enterica MTCC 735 assessed as zone of inhibition at 100 uL after 24 hrs by agar well-diffusion method
# Format: functional
# Details: not given
row,Structure (SMILES),inhibition zone (IZ) [mm]
1,O=C(N[C@H](CO)[C@H](O)c1ccc([N+](=O)[O-])cc1)C(Cl)Cl [CHLORAMPHENICOL],17
2,COc1cc(C(C2=C(O)CC(C)(C)CC2=O)C2=C(O)CC(C)(C)CC2=O)cc(OC)c1OC,0
3,Cc1ccc(C(c2c(C)[nH][nH]c2=O)C2C(=O)NC(=O)NC2=O)cc1 (centres undefined),10
4,O=c1oc2ccccc2c(O)c1C(c1ccco1)c1c(O)c2ccccc2oc1=O,11
5,Cc1[nH][nH]c(=O)c1C(c1ccc(Br)cc1)C1C(=O)NC(=O)NC1=O (centres undefined),10
6,Cc1[nH][nH]c(=O)c1C(c1ccccc1[N+](=O)[O-])C1C(=O)NC(=O)NC1=O (centres undefined),10
7,CC1(C)CC(=O)C(C(C2=C(O)CC(C)(C)CC2=O)c2ccc(Cl)cc2)=C(O)C1,0
8,Cc1[nH][nH]c(=O)c1C(c1ccc(N(C)C)cc1)C1C(=O)NC(=O)NC1=O (centres undefined),12
9,COc1ccc(C(C2=C(O)CC(C)(C)CC2=O)C2=C(O)CC(C)(C)CC2=O)cc1OC,0
10,CC1(C)CC(=O)C(C(C2=C(O)CC(C)(C)CC2=O)c2ccc([N+](=O)[O-])cc2)=C(O)C1,0
11,COc1ccc(C(c2c(C)[nH][nH]c2=O)C2C(=O)NC(=O)NC2=O)cc1OC (centres undefined),10
12,CC1(C)CC(=O)C(C(C2=C(O)CC(C)(C)CC2=O)c2ccc(Br)cc2)=C(O)C1,0
13,CC1(C)CC(=O)C(C(C2=C(O)CC(C)(C)CC2=O)c2cccc(F)c2)=C(O)C1,0

# Tested on: Escherichia coli
# Assay: Antibacterial activity against Escherichia coli MTCC 730 assessed as zone of inhibition at 100 uL after 24 hrs by agar well-diffusion method
# Format: functional
# Details: not given
# Method in brief: as §1
row,Structure (SMILES),inhibition zone (IZ) [mm]
1,O=C(N[C@H](CO)[C@H](O)c1ccc([N+](=O)[O-])cc1)C(Cl)Cl [CHLORAMPHENICOL],35
2,COc1cc(C(C2=C(O)CC(C)(C)CC2=O)C2=C(O)CC(C)(C)CC2=O)cc(OC)c1OC,0
3,Cc1ccc(C(c2c(C)[nH][nH]c2=O)C2C(=O)NC(=O)NC2=O)cc1 (centres undefined),12
4,O=c1oc2ccccc2c(O)c1C(c1ccco1)c1c(O)c2ccccc2oc1=O,15
5,Cc1[nH][nH]c(=O)c1C(c1ccc(Br)cc1)C1C(=O)NC(=O)NC1=O (centres undefined),15
6,Cc1[nH][nH]c(=O)c1C(c1ccccc1[N+](=O)[O-])C1C(=O)NC(=O)NC1=O (centres undefined),11
7,CC1(C)CC(=O)C(C(C2=C(O)CC(C)(C)CC2=O)c2ccc(Cl)cc2)=C(O)C1,0
8,Cc1[nH][nH]c(=O)c1C(c1ccc(N(C)C)cc1)C1C(=O)NC(=O)NC1=O (centres undefined),10
9,COc1ccc(C(C2=C(O)CC(C)(C)CC2=O)C2=C(O)CC(C)(C)CC2=O)cc1OC,0
10,CC1(C)CC(=O)C(C(C2=C(O)CC(C)(C)CC2=O)c2ccc([N+](=O)[O-])cc2)=C(O)C1,0
11,COc1ccc(C(c2c(C)[nH][nH]c2=O)C2C(=O)NC(=O)NC2=O)cc1OC (centres undefined),16
12,CC1(C)CC(=O)C(C(C2=C(O)CC(C)(C)CC2=O)c2ccc(Br)cc2)=C(O)C1,11
13,CC1(C)CC(=O)C(C(C2=C(O)CC(C)(C)CC2=O)c2cccc(F)c2)=C(O)C1,0

# Tested on: Bacillus cereus
# Assay: Antibacterial activity against Bacillus cereus MTCC 430 assessed as zone of inhibition at 100 uL after 24 hrs by agar well-diffusion method
# Format: functional
# Details: not given
# Method in brief: as §1
row,Structure (SMILES),inhibition zone (IZ) [mm]
1,O=C(N[C@H](CO)[C@H](O)c1ccc([N+](=O)[O-])cc1)C(Cl)Cl [CHLORAMPHENICOL],22
2,COc1cc(C(C2=C(O)CC(C)(C)CC2=O)C2=C(O)CC(C)(C)CC2=O)cc(OC)c1OC,0
3,Cc1ccc(C(c2c(C)[nH][nH]c2=O)C2C(=O)NC(=O)NC2=O)cc1 (centres undefined),12
4,O=c1oc2ccccc2c(O)c1C(c1ccco1)c1c(O)c2ccccc2oc1=O,14
5,Cc1[nH][nH]c(=O)c1C(c1ccc(Br)cc1)C1C(=O)NC(=O)NC1=O (centres undefined),15
6,Cc1[nH][nH]c(=O)c1C(c1ccccc1[N+](=O)[O-])C1C(=O)NC(=O)NC1=O (centres undefined),14
7,CC1(C)CC(=O)C(C(C2=C(O)CC(C)(C)CC2=O)c2ccc(Cl)cc2)=C(O)C1,0
8,Cc1[nH][nH]c(=O)c1C(c1ccc(N(C)C)cc1)C1C(=O)NC(=O)NC1=O (centres undefined),13
9,COc1ccc(C(C2=C(O)CC(C)(C)CC2=O)C2=C(O)CC(C)(C)CC2=O)cc1OC,0
10,CC1(C)CC(=O)C(C(C2=C(O)CC(C)(C)CC2=O)c2ccc([N+](=O)[O-])cc2)=C(O)C1,15
11,COc1ccc(C(c2c(C)[nH][nH]c2=O)C2C(=O)NC(=O)NC2=O)cc1OC (centres undefined),15
12,CC1(C)CC(=O)C(C(C2=C(O)CC(C)(C)CC2=O)c2ccc(Br)cc2)=C(O)C1,11
13,CC1(C)CC(=O)C(C(C2=C(O)CC(C)(C)CC2=O)c2cccc(F)c2)=C(O)C1,0

# Tested on: Klebsiella pneumoniae
# Assay: Antibacterial activity against Klebsiella pneumoniae MTCC 109 assessed as zone of inhibition at 100 uL after 24 hrs by agar well-diffusion method
# Format: functional
# Details: not given
# Method in brief: as §1
row,Structure (SMILES),inhibition zone (IZ) [mm]
1,O=C(N[C@H](CO)[C@H](O)c1ccc([N+](=O)[O-])cc1)C(Cl)Cl [CHLORAMPHENICOL],33
2,COc1cc(C(C2=C(O)CC(C)(C)CC2=O)C2=C(O)CC(C)(C)CC2=O)cc(OC)c1OC,0
3,Cc1ccc(C(c2c(C)[nH][nH]c2=O)C2C(=O)NC(=O)NC2=O)cc1 (centres undefined),10
4,O=c1oc2ccccc2c(O)c1C(c1ccco1)c1c(O)c2ccccc2oc1=O,17
5,Cc1[nH][nH]c(=O)c1C(c1ccc(Br)cc1)C1C(=O)NC(=O)NC1=O (centres undefined),15
6,Cc1[nH][nH]c(=O)c1C(c1ccccc1[N+](=O)[O-])C1C(=O)NC(=O)NC1=O (centres undefined),13
7,CC1(C)CC(=O)C(C(C2=C(O)CC(C)(C)CC2=O)c2ccc(Cl)cc2)=C(O)C1,0
8,Cc1[nH][nH]c(=O)c1C(c1ccc(N(C)C)cc1)C1C(=O)NC(=O)NC1=O (centres undefined),10
9,COc1ccc(C(C2=C(O)CC(C)(C)CC2=O)C2=C(O)CC(C)(C)CC2=O)cc1OC,0
10,CC1(C)CC(=O)C(C(C2=C(O)CC(C)(C)CC2=O)c2ccc([N+](=O)[O-])cc2)=C(O)C1,14
11,COc1ccc(C(c2c(C)[nH][nH]c2=O)C2C(=O)NC(=O)NC2=O)cc1OC (centres undefined),21
12,CC1(C)CC(=O)C(C(C2=C(O)CC(C)(C)CC2=O)c2ccc(Br)cc2)=C(O)C1,11
13,CC1(C)CC(=O)C(C(C2=C(O)CC(C)(C)CC2=O)c2cccc(F)c2)=C(O)C1,0

# Tested on: Bacillus cereus
# Assay: Antibacterial activity against Bacillus cereus MTCC 430 after 18 hrs by TTC staining based broth microdilution method
# Format: functional
# Details: MTCC 430, 18 h
# Method in brief: (§2)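 Broth microdilution in Mueller-Hinton broth. 50 µl of inoculum from a 0.5 McFarland suspension was added to 50 µl of compound, giving final concentrations of 0.024–400 mg/ml in DMSO. Sealed plates were incubated at 37°C for 18 h, then 50 µl of 0.5% TTC was added for 1 h in the dark. MIC was the lowest concentration with no visible growth (well stays clear). Triplicate; mean ± SD.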
row,Structure (SMILES),MIC [µg/mL]
1,O=C(N[C@H](CO)[C@H](O)c1ccc([N+](=O)[O-])cc1)C(Cl)Cl [CHLORAMPHENICOL],90
2,Cc1ccc(C(c2c(C)[nH][nH]c2=O)C2C(=O)NC(=O)NC2=O)cc1 (centres undefined),6250
3,O=c1oc2ccccc2c(O)c1C(c1ccco1)c1c(O)c2ccccc2oc1=O,3120
4,Cc1[nH][nH]c(=O)c1C(c1ccc(Br)cc1)C1C(=O)NC(=O)NC1=O (centres undefined),780
5,Cc1[nH][nH]c(=O)c1C(c1ccccc1[N+](=O)[O-])C1C(=O)NC(=O)NC1=O (centres undefined),6250
6,Cc1[nH][nH]c(=O)c1C(c1ccc(N(C)C)cc1)C1C(=O)NC(=O)NC1=O (centres undefined),3120
7,COc1ccc(C(c2c(C)[nH][nH]c2=O)C2C(=O)NC(=O)NC2=O)cc1OC (centres undefined),780

# Tested on: Klebsiella pneumoniae
# Assay: Antibacterial activity against Klebsiella pneumoniae MTCC 109 after 18 hrs by TTC staining based broth microdilution method
# Format: functional
# Details: MTCC 109, 18 h
# Method in brief: as §2
row,Structure (SMILES),MIC [µg/mL]
1,O=C(N[C@H](CO)[C@H](O)c1ccc([N+](=O)[O-])cc1)C(Cl)Cl [CHLORAMPHENICOL],90
2,Cc1ccc(C(c2c(C)[nH][nH]c2=O)C2C(=O)NC(=O)NC2=O)cc1 (centres undefined),3120
3,O=c1oc2ccccc2c(O)c1C(c1ccco1)c1c(O)c2ccccc2oc1=O,780
4,Cc1[nH][nH]c(=O)c1C(c1ccc(Br)cc1)C1C(=O)NC(=O)NC1=O (centres undefined),780
5,Cc1[nH][nH]c(=O)c1C(c1ccccc1[N+](=O)[O-])C1C(=O)NC(=O)NC1=O (centres undefined),3120
6,Cc1[nH][nH]c(=O)c1C(c1ccc(N(C)C)cc1)C1C(=O)NC(=O)NC1=O (centres undefined),3120
7,COc1ccc(C(c2c(C)[nH][nH]c2=O)C2C(=O)NC(=O)NC2=O)cc1OC (centres undefined),390
